Several values for one entry are separate records, joined by “and”; a condition that tells them apart may be missing. Equal entries are not always repeated.
How the values were obtained:
[1] = biological target: T1, Adenosine receptor A1 (Homo sapiens) (UniProt P30542); experiment: Percentage loss of [3H]-DPCPX binding to Adenosine A1 receptor in the presence of Xanthine derivative at 5 nM from DDT1 MF2 cells; type: cell-based
T1 sequence (whole entry): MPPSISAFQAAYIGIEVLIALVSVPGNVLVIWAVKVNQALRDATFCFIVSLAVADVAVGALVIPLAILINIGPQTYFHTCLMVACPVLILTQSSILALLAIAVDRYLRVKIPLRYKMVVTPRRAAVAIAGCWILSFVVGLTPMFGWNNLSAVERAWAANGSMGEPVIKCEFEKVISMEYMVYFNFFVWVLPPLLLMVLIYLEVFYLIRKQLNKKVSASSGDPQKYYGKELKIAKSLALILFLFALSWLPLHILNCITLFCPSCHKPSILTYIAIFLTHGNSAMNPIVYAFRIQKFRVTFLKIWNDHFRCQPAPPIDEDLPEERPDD
Method in brief: (§1)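 DDT1 MF-2 cells preincubated with or without antagonist (5 or 100 nM) for 30 min at 30 °C, then 10 cell wash cycles to remove unbound ligand. Membranes then prepared and assayed for [3H]DPCPX Bmax and KD. Receptor loss is the reduction in Bmax versus control. Mean ± SE, n = 3-6.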

[2] = biological target: T1, Adenosine receptor A1 (Homo sapiens); experiment: Percentage loss of [3H]DPCPX binding to Adenosine A1 receptor in the presence of Xanthine derivative at 100 nM from DDT1 MF2 cells; type: cell-based; method in brief: as §1
[3] = Inhibitory concentration against [3H]DPCPX binding to Adenosine A1 receptor from DDT1 MF2 cells
[4] = Equilibrium dissociation constant for [3H]DPCPX binding to Adenosine A1 receptor from DDT1 MF2 cell membranes

Row | SMILES | Loss [1] [%] | Loss [2] [%] | IC50 [3] [nM] | Kd [4]
1 | CCCn1c(=O)c2nc(C3CC4CCC3C4)[nH]c2n(CCCCC(=O)c2ccc(S(=O)(=O)F)cc2)c1=O (stereo not drawn) | 50 | 81 | – | –
2 | CCCn1c(=O)c2nc(C3CCCCC3)[nH]c2n(CCCCC(=O)c2ccc(S(=O)(=O)F)cc2)c1=O | 56 | 78 | – | –
3 | CCCn1c(=O)c2nc(C3CCCC3)[nH]c2n(CCCCC(=O)c2ccc(S(=O)(=O)F)cc2)c1=O | 51 | 73 | – | –
4 | CCCn1c(=O)c2nc(C3CCCC3)[nH]c2n(CCCNC(=O)c2ccc(S(=O)(=O)F)cc2)c1=O | – | – | 21 | 0.36 nM and 0.31 nM
